For the assay, the target named is Keap1/Nrf2 (Homo sapiens, UniProt Q14145). Kind of assay: Inhibition of Nrf2 peptide (KKKKAFFAQLQLDEETGEFL) binding to Keap1 Kelch domain (321 to 609 residues) (unknown origin) assessed as dissociation constant by surface plasmon resonance based inhibition in solution assay. It is filed as protein assay. An outline of the steps:
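Solution-competition SPR at 20 °C in HBS-P (10 mM HEPES, 150 mM NaCl, 0.05% Tween 20, 1.0 mM TCEP, pH 7.40), 10 µL/min. Nrf2 peptide amine-coupled to CM5 chip (400–600 RU). 25 nM Keap1 Kelch domain (aa321–609) preincubated with compound, injected; initial association slopes (5–15 s) vs compound-free controls give free Keap1. KD by nonlinear regression; mean ± SD of three measurements on distinct samples.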
Background: In SPR one partner is held on a chip, and binding of the other changes the refractive index at the surface.
Keap1/Nrf2, sequence (Q16236 whole entry, the tested form may be a part): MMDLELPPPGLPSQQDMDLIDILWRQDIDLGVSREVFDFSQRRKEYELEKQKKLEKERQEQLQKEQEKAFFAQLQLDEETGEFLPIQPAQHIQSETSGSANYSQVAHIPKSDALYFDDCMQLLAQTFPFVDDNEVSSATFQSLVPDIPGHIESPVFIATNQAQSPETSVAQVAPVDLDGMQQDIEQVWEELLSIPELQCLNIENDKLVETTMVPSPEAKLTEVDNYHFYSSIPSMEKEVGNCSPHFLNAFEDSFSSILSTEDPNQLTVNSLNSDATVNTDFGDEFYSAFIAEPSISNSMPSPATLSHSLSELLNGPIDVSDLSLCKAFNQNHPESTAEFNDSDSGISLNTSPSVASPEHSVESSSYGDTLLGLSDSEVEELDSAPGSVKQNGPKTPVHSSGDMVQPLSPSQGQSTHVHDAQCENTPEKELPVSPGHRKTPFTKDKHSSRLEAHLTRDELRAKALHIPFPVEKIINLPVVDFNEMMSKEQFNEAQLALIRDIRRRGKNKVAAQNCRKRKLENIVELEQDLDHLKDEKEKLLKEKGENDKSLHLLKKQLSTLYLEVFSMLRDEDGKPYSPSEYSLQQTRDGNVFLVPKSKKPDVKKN
Keap1/Nrf2, sequence (Q14145 whole entry, the tested form may be a part): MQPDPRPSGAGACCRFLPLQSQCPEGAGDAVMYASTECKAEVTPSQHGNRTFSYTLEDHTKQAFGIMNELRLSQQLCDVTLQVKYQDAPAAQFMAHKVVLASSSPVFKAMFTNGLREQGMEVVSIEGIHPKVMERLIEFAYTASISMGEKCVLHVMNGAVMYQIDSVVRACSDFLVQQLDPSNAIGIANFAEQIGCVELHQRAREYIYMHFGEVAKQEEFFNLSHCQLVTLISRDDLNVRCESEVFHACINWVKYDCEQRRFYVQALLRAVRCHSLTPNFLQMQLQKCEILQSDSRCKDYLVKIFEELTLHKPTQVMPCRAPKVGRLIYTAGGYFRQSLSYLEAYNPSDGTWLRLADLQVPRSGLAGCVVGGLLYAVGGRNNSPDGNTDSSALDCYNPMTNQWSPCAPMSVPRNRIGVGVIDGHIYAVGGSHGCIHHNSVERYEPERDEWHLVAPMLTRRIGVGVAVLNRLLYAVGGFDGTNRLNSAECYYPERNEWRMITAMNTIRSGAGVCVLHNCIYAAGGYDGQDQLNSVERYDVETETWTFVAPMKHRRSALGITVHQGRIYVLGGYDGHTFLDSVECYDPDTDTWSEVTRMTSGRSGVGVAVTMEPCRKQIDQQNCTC
By Kd is commonly meant a measure of binding affinity in units of concentration. Consider `COC(=O)[C@@H]1CSCc2ccccc2C(=O)OC[C@@H](NC(=O)[C@@H]2CCCN2C(C)=O)C(=O)N1`, for which the Kd is greater than 500 µM.
As to `CNC(=O)[C@H]1CSCc2ccccc2C(=O)OC[C@@H](NC(=O)[C@@H]2CCCN2C(C)=O)C(=O)N1`, the Kd turned out to be 209 µM.
Regarding `CCN(CC)C(=O)[C@H]1CSCc2ccccc2C(=O)OC[C@@H](NC(=O)[C@@H]2CCCN2C(C)=O)C(=O)N1`, the Kd was greater than 500 µM.
On to `COC(=O)[C@H]1CSCc2ccccc2C(=O)OC[C@@H](NC(=O)[C@H]2CCCN2C(C)=O)C(=O)N1`, for which the Kd is greater than 500 µM.
Turning to `CC(=O)N1CCC[C@H]1C(=O)N[C@@H]1CCOC(=O)c2ccccc2CSC[C@H](C(=O)N(C)C)NC1=O`, the Kd is greater than 500 µM.
Consider `CC(=O)N1CCC[C@H]1C(=O)N[C@@H]1COC(=O)c2ccccc2CSC[C@H](C(=O)N(C)C)NC(=O)CNC1=O`, for which the Kd was greater than 500 µM.
Under `CC(=O)N1CCC[C@H]1C(=O)N[C@@H]1COC(=O)c2ccccc2CSC[C@H](C(N)=O)NC1=O` stands greater than 500 µM; under `COC(=O)[C@H]1CSCc2ccccc2C(=O)OC[C@H](NC(=O)[C@@H]2CCCN2C(C)=O)C(=O)N1`, greater than 500 µM; under `COC(=O)[C@@H]1CSCc2ccccc2C(=O)OC[C@H](NC(=O)[C@@H]2CCCN2C(C)=O)C(=O)N1`, greater than 500 µM.
For `COC(=O)[C@H]1CSCc2ccccc2C(=O)OC[C@@H](NC(=O)[C@@H]2CCCN2C(C)=O)C(=O)N1`, the Kd came to 237 µM.
Turning to `CSC[C@@H](NC(=O)[C@@H](COC(=O)c1ccccc1)NC(=O)[C@@H]1CCCN1C(C)=O)C(=O)N(C)C`, the dissociation constant Kd was found to be 406 µM.
In the case of `COC(=O)[C@H]1CSCc2ccccc2C(=O)OC[C@@H](NC(=O)[C@@H]2C[C@@H](O)CN2C(C)=O)C(=O)N1`, the Kd worked out at 270 µM.

(Values after ChEMBL document CHEMBL4706638, “Mining Natural Products for Macrocycles to Drug Difficult Targets” (J Med Chem, 2021).)
